In ChEMBL document CHEMBL1158464, “Structure-activity relationships and cancer-cell selective toxicity of novel inhibitors of glioma-associated oncogene homologue 1 (Gli1) mediated transcription” (J Med Chem, 2009):
Activity calls are given as the source filed them. No cut-off for these calls is given here.

Experiments:
[1] = target: T1, Zinc finger protein GLI1 (Homo sapiens) (UniProt P08151); test: Inhibition of exogenously transfected human Gli1-mediated transcriptional activity in mouse C3H10T1/2 cells at 20 uM after 24 hrs by luciferase reporter gene assay; assay type: cell-based; details: C3H 10T1/2
T1 sequence (whole entry): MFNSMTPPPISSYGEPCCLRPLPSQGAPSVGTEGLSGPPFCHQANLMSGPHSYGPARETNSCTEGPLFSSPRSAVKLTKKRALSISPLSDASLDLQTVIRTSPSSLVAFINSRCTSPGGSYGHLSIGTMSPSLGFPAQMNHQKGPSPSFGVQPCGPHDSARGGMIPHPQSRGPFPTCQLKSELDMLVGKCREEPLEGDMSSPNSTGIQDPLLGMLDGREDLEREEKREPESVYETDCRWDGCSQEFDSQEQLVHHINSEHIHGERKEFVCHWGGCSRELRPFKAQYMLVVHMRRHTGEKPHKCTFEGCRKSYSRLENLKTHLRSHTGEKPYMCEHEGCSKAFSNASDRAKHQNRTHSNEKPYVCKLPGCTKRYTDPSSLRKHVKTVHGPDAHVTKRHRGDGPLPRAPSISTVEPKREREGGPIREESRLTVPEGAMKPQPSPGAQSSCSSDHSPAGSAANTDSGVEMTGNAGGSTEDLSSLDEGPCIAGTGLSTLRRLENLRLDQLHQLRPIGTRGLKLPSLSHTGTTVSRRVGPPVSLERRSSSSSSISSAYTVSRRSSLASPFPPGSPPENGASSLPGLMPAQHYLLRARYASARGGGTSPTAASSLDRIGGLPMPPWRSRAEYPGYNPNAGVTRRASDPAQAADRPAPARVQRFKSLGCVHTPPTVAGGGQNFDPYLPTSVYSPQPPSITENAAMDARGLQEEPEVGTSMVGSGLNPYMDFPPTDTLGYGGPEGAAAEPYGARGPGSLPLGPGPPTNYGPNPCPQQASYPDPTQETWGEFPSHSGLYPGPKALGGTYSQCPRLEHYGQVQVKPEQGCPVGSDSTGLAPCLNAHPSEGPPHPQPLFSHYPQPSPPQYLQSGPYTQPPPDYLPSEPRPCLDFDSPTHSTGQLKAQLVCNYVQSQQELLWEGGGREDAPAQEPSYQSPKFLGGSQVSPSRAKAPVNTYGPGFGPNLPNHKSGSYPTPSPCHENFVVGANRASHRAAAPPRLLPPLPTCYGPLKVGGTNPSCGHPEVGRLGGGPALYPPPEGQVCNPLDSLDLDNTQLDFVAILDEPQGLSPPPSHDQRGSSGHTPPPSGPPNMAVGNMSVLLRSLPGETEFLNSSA
In short: (§1)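 They were replated 18 h later, given compound or DMSO 6 h after plating, and exposed for 24 h at 37 °C, 5% CO2. Lysate was read by dual luciferase as firefly/Renilla, triplicate, DMSO = 0%. IC50 came from curve fitting.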

[2] = target: T1, Zinc finger protein GLI1 (Homo sapiens); test: Inhibition of exogenously transfected human Gli1-mediated transcriptional activity in mouse C3H10T1/2 cells at 40 uM after 24 hrs by luciferase reporter gene assay; assay type: cell-based; details: C3H 10T1/2; in short: as §1
SJRH30 = test: Cytotoxicity against human Rh30 cells at 40 uM/well after 68 hrs by alamar blue assay; assay type: functional, cell-based
In short: (§2)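 Cells plated in appropriate medium 24 h before compound. A 10 mM DMSO stock was diluted in EMEM to 160 µM (4×) and added in triplicate to a final 40 µM. Incubated 68 h at 37 °C, then Alamar Blue for 4 h at 37 °C. Fluorescence read at ex 510/em 590 nm. Viability taken relative to DMSO control wells.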

MDA-MB-231 = test: Cytotoxicity against human MDA-MB-231 cells at 40 uM/well after 68 hrs by alamar blue assay; assay type: functional, cell-based; in short: as §2
Daoy = test: Cytotoxicity against human DaOY cells at 40 uM/well after 68 hrs by alamar blue assay; assay type: functional, cell-based; in short: as §2
DU-145 = test: Cytotoxicity against human DU145 cells at 40 uM/well after 68 hrs by alamar blue assay; assay type: functional, cell-based; in short: as §2
Raji = test: Cytotoxicity against human Raji cells at 40 uM/well after 68 hrs by alamar blue assay; assay type: functional, cell-based; in short: as §2
HepG2 = test: Cytotoxicity against human HepG2 cells at 40 uM/well after 68 hrs by alamar blue assay; assay type: functional, cell-based; in short: as §2
LN-229 = test: Cytotoxicity against human LN229 cells at 40 uM/well after 68 hrs by alamar blue assay; assay type: functional, cell-based; in short: as §2
BJ = test: Cytotoxicity against human TERT-immortalized human BJ cells at 40 uM/well after 68 hrs by alamar blue assay; assay type: cell-based; in short: as §2

Compound	inhibition [1]	inhibition [2]	Activity (SJRH30)	Activity (MDA-MB-231)	Activity (Daoy)	Activity (DU-145)	Activity (Raji)	Activity (HepG2)	Activity (LN-229)	Activity (BJ)
COc1ccc2cc([C@H](C)C(=O)NCCc3ccc(O)cc3)ccc2c1	Active	Active	Active	Active	Active	Active	Active	inactive	inactive	Non-toxic
COc1ccc(C(=O)NC[C@@H](C)c2cccc(C(=O)c3ccccc3)c2)cc1	Active	Active	Active	Active	Active	Active	Active	inactive	inactive	Non-toxic
COc1ccc(CCNC(=O)[C@@H](C)c2cccc(C(=O)c3ccccc3)c2)cc1O	Active	Active	Active	Active	Active	Active	Active	inactive	inactive	Non-toxic
COCCN(CCc1ccc(O)cc1)C(=O)[C@@H](C)c1cccc(C(=O)c2ccccc2)c1	Active	Active	Active	Active	Active	Active	Active	inactive	inactive	Non-toxic
COc1cccc(CCNC(=O)[C@@H](C)c2cccc(C(=O)c3ccccc3)c2)c1	Active	Active	Active	Active	Active	Active	Active	inactive	inactive	Non-toxic
COc1ccccc1CCNC(=O)[C@@H](C)c1cccc(C(=O)c2ccccc2)c1	Active	Active	Active	Active	Active	Active	Active	inactive	inactive	Non-toxic
C[C@H](C(=O)NCCc1ccc(Cl)cc1)c1cccc(C(=O)c2ccccc2)c1	Active	Active	Active	Active	Active	Active	Active	inactive	inactive	Non-toxic
COc1cc(CCNC(=O)[C@@H](C)c2cccc(C(=O)c3ccccc3)c2)ccc1O	Active	Active	Active	Active	Active	Active	Active	inactive	inactive	Non-toxic
C[C@H](C(=O)NCCc1ccccc1)c1cccc(C(=O)c2ccccc2)c1	Active	Active	Active	Active	Active	Active	Active	inactive	inactive	Non-toxic
COc1ccc2c(c1)c(CC(=O)NCCc1ccc(O)cc1)c(C)n2C(=O)c1ccc(Cl)cc1	Active	Active	Active	Active	Active	Active	Active	inactive	inactive	Non-toxic
C[C@H](COC(=O)Nc1ccc(O)cc1)c1cccc(C(=O)c2ccccc2)c1	Active	Active	Active	Active	Active	Active	Active	inactive	inactive	Non-toxic
C[C@H](C(=O)NCCc1ccccc1O)c1cccc(C(=O)c2ccccc2)c1	Active	–	Active	Active	Active	Active	Active	inactive	inactive	Non-toxic
COc1ccc(CCNC(=O)[C@@H](C)c2cccc(C(=O)c3ccccc3)c2)cc1	Active	Active	Active	Active	Active	Active	Active	inactive	inactive	Non-toxic

Second part, led by results:

inhibition [1]	inhibition [2]	Compound	Activity (SJRH30)	Activity (MDA-MB-231)	Activity (Daoy)	Activity (DU-145)	Activity (Raji)	Activity (HepG2)	Activity (LN-229)	Activity (BJ)
Active	Active	C[C@H](CNC(=O)CCc1ccc(O)cc1)c1cccc(C(=O)c2ccccc2)c1	Active	Active	Active	Active	Active	inactive	inactive	Non-toxic
Active	Active	C[C@H](CNC(=O)Nc1ccc(O)cc1)c1cccc(C(=O)c2ccccc2)c1	Active	Active	Active	Active	Active	inactive	inactive	Toxic
Active	Active	C[C@H](CNC(=O)c1ccc(O)cc1)c1cccc(C(=O)c2ccccc2)c1	Active	Active	Active	Active	Active	inactive	inactive	Non-toxic
Active	Active	C[C@H](COC(=O)NCCc1ccc(O)cc1)c1cccc(C(=O)c2ccccc2)c1	Active	Active	Active	Active	Active	inactive	inactive	Non-toxic
Active	Active	C[C@H](CNC(=O)NCCc1ccc(O)cc1)c1cccc(C(=O)c2ccccc2)c1	Active	Active	Active	Active	Active	inactive	inactive	Toxic
Active	Active	C[C@H](C(=O)NCc1ccc(O)cc1)c1cccc(C(=O)c2ccccc2)c1	Active	Active	Active	Active	Active	inactive	inactive	Non-toxic
